This is a sample that favours compounds with a hit; in the whole collection about 2.2% have one here.
CSN inh – inhibitors of CSN-mediated cullin deneddylation, primary screen, biochemical, fluorescence polarization, uHTS; inhibition, % at 12.5 µM; Purified CSN, SCF-Nedd8-OG deneddylation; AID 651999, 2013; actives 0.38% (n = 360,000);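 active means pattern-corrected inhibition above about 35%, with an unprinted fluorescence ratio check between 0.5 and 1.5, limit read from the data, passing the limit was not always enough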
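Test system: purified human Csn5 enzyme expressed in HEK293T cells. Amount: 0.24 nM enzyme. Reagent: SCFSkp2-Nedd8OG substrate at 10 nM final. Schedule: 90 min incubation of compound, enzyme and substrate at room temperature. Detection: fluorescence polarization. Read-out: % inhibition of substrate cleavage by Csn5.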
Granule exo inh – LAMP-1 surface exposure blockers, TALL-104 cells – cell-based, flow cytometry, MLPCN library, primary screen. actives 0.66% (n = 360,000). inhibition, % at 10 µM. AID 651702, 2012. TALL-104 LAMP-1 surface exposure; cells stimulated with thapsigargin and PMA;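 active means inhibition above about 55%, limit read from the data; inconclusive means no clear call, values can overlap the other calls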
HNF4A DNA FP – change in binding of human HNF4A to DNA, primary screen, biochemical, fluorescence polarization, FITC-DNA; 1 h; activity change, % at 10 µM; actives 0.3% (n = 360,000); Hepatocyte nuclear factor 4-alpha (Homo sapiens), P41235; in the data active means activity change above about 30%, passing the limit was not always enough
Target sequence (P41235 whole entry, looked up): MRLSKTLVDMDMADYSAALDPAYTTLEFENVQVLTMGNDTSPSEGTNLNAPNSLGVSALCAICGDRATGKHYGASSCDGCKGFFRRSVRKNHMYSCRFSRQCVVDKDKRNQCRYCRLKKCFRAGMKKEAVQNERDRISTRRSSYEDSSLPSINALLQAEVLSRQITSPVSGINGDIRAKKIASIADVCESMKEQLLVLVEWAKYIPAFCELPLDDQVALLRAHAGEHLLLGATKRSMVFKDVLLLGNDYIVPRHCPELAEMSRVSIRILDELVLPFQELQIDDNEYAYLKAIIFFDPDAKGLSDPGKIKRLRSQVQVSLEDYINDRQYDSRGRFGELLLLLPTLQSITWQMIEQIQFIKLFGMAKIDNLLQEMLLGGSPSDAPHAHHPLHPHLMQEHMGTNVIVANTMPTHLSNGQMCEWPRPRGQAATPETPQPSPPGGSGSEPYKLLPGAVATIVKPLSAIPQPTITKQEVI
Myeloid diff MLP – induction of myeloid progenitor differentiation, primary screen, cell-based, flow cytometry, MLPCN library; ER-HoxA9 myeloid progenitors, lysozyme-GFP differentiation; calls only at 10 µM; actives 1% (n = 360,000); AID 624256, 2012;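 active means normalized GFP-positive differentiation at or above the plate's own cutoff, the solvent-only control mean plus 3 SD; inconclusive means no clear call, values can overlap the other calls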;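 further: cells exposed to compound for four days before flow analysis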
Of the large screens only hits and unclear results are named; the others gave an inactive call.

Cc1ccc(S(=O)(=O)Nc2c(C)n(C)n(-c3ccccc3)c2=O)cc1C(=O)NCc1ccco1	none
COc1cc(N2N=C(c3ccccc3)CC2c2ccccc2)c(C=O)cc1C=O (centres undefined)	none
CC1=C/C(=N\OC(=O)/C=C/c2ccccc2)C(C)=CC1=O	Myeloid diff MLP active
Cc1cccc(C(=O)OCC(=O)c2ccc3c(c2)NC(=O)CO3)c1	none
CC(=NCc1cccc(Cl)c1)c1nc(-c2ccco2)oc1O	Myeloid diff MLP active
Cc1nn(Cc2cccc(C(=O)NN)c2)c(C)c1Cl	Myeloid diff MLP active
COc1ccc(NC(=O)CNC(=O)Cc2cccc3ccccc23)cc1	CSN inh 37
COc1ccc(NS(=O)(=O)c2cccc(C(=O)NNC(=O)CNC(=O)c3ccc(C)cc3)c2)cc1	none
CN(C)c1ccc(N=Cc2ccco2)cc1	Myeloid diff MLP active
Cc1ccc(OCC(=O)Nc2ccc(N3CCN(C(=O)c4ccco4)CC3)cc2)cc1C	Myeloid diff MLP active
COc1ccc(-c2ccc3[nH]c4c(c3c2)CCN2C(=O)[C@@H]([C@H](C)O)[C@@H](N(C)C(=O)Nc3cc(Cl)cc(Cl)c3)C[C@@H]42)cc1	none
NC(=S)N/N=C/c1ccc(-c2ccccc2)o1	Granule exo inh 91
O=C(NCC(=O)N(Cc1ccco1)C(C(=O)NC1CCCCC1)c1cccnc1)c1cccs1 (centres undefined)	Myeloid diff MLP active
COc1ccc(C(=O)c2sc3nc(-c4ccccc4)ccc3c2N)cc1OC	HNF4A DNA FP 69, Myeloid diff MLP active
CCOc1cc(/C=C2\CN(CC)C/C(=C\c3ccc(O)c(OCC)c3)C2=O)ccc1O	Granule exo inh 57 (no result: Myeloid diff MLP)
COc1ccc(N2CCN(C(=O)C(=O)c3cn(CC(=O)N4CCCCCC4)c4ccccc34)CC2)cc1	Myeloid diff MLP active
CC(C)Oc1cccc(C(=O)NC(=S)Nc2ccc3c4c(cccc24)CC3)c1	Myeloid diff MLP active
O=C1C=C(c2ccc3cc[nH]c3c2)C[C@@H](c2ccc3c(c2)OCO3)C1	none
COCCCn1c(=O)/c(=C\c2ccccc2OC(F)F)s/c1=C(/C#N)C(=O)NC(C)C	CSN inh 36
COc1cc(O)c(C(C)=O)c(CC(=O)O)c1	CSN inh 35
Cc1cc(CNC(=O)COc2ccccc2)c2ccccc2n1	none
CCOc1ccccc1N1CC(C(=O)Nc2ccc(S(=O)(=O)N3CCCCC3)cc2)CC1=O (centres undefined)	none
Cc1cc(C(=O)CN2C(=O)C(=O)N(Cc3ccco3)C2=O)c(C)n1CCc1ccccc1	none
CCc1ccc2c(c1)Sc1ccccc1CC2N1CCN(C)CC1 (centres undefined)	Granule exo inh 58
CC(O)(P(=O)(O)O)P(=O)(O)O	none
CN1CCC(N(C)C(=O)c2sc3cc(F)ccc3c2Cl)CC1	HNF4A DNA FP 100
CCCCC(=O)N1CCN(c2nc3ccc(F)cc3s2)CC1	none
CCc1nc2c(OCc3cccc(Cl)c3)cccn2c1N(C)C(=O)c1ccc(OC)cc1	none
CCOCCCN(C(=O)Cn1nnc(-c2ccc(C)o2)n1)C(C(=O)NC1CCCC1)c1ccco1 (centres undefined)	none
CCOc1cc2c(C#N)c(N3CCCC3)nc(N)c2c(N)n1	none
COC1=C(OC)C(=O)C(Sc2ccc3ccccc3c2)=CC1=O	Granule exo inh 86 (no result: Myeloid diff MLP)
Cc1ccc(-c2csc3ncnc(N4CCN(Cc5ccccc5)CC4)c23)cc1	none
CCOC(=O)C1(C)CCCCCN1C(=O)c1snnc1C (centres undefined)	none
CCOC(=O)c1ccccc1Nc1cn(C(C)=O)c2ccccc12	Myeloid diff MLP active
COc1cccc(NC(=O)CN(C)C(=O)c2ccc(Cl)c(S(=O)(=O)N3CCCCCC3)c2)c1	none
Cc1nc(SCC(=O)N2CC(=O)Nc3ccccc32)nc(C)c1C	none
CCCOc1cccc(-c2nn(-c3ccccc3)cc2/C=C(\C#N)C(=O)NCCCn2ccnc2)c1	Myeloid diff MLP active
CCc1nc2ccc(C(=O)Nc3cccc(OC)c3)cn2c1N(C)CCCc1ccccc1	none
CCC(=O)Nc1c(-c2ccc(Cl)cc2)c(=O)c2ccccc2n1C	Granule exo inh inconclusive
CC(=O)NCC(=O)OCC(=O)c1ccc(C)cc1	none
NNC(=O)c1csc(-c2cccc(C(F)(F)F)c2)n1	Myeloid diff MLP active
CCC(=O)N1CCCc2cc(S(=O)(=O)N3CCN(c4ccccc4F)CC3)ccc21	Myeloid diff MLP active
O=C(Nc1cccc(-c2cn3c(n2)SCC3)c1)c1ccc2c(c1)OCO2	none
CCOC(=O)c1c(-c2ccccc2)csc1NC(=O)/C(C#N)=C\c1ccc(O)c(OC)c1	Myeloid diff MLP active
Cc1cc(C(=O)N/N=C/c2ccc(-c3ccc([N+](=O)[O-])cc3Cl)o2)n[nH]1	CSN inh 46
Cc1cc2c(cc1C)NC(CC(=O)NCc1ccccc1)C(=O)N2 (centres undefined)	Myeloid diff MLP active
O=C(NC(=S)Nc1ccc(-c2ccc(CO)o2)cc1)c1cccs1	CSN inh 39.9
Cc1cc(N)n(-c2ccc3ccccc3c2)n1	Myeloid diff MLP active
CC1CCCCN1c1cc(C#N)c(C#N)cc1[N+](=O)[O-] (centres undefined)	none
CCc1ccc2cc(C)cc(C)c2n1	none
COc1cc(C2C(C(=O)/C=C/c3ccccc3)=C(O)C(=O)N2c2ccccn2)ccc1O (centres undefined)	HNF4A DNA FP 40
Cc1ccc(NC(=O)CNc2cccc(S(=O)(=O)N3CCOCC3)c2)cc1F	none
COc1ccc(N2CCN(C(=O)C(=O)c3cn(CC(=O)N4CCOCC4)c4ccccc34)CC2)cc1	none
CCCCn1c(SCC(=O)OCC)nc2c(sc(=S)n2-c2ccccc2OC)c1=O	none
Cc1ccccc1CCNC(=O)C1CCC(=O)N(CCc2cccc(F)c2)C1 (centres undefined)	none
CCn1c2ccc(F)cc2c2nc3ccccc3nc21	Myeloid diff MLP active
COc1cc2c(C)nc3c(c(C)nn3-c3ccccc3)c2cc1OC	none
CCc1ccc2nc(N3CCN(C(=O)C(C)(C)C)CC3)sc2c1	Myeloid diff MLP active
CN1CCN(CCCNC(=O)c2ccc3c(Cl)c4c(nc3c2)CCCC4)CC1	Myeloid diff MLP inconclusive
CCCCn1nnnc1C1(C)CCC(=O)N1CC(F)(F)F (centres undefined)	none
O=C(NCc1ccccc1)C(c1cc2ccccc2o1)n1c(=O)c(-c2ccco2)nc2ccccc21 (centres undefined)	HNF4A DNA FP 36.6
Cc1cccc(N2C(=O)N3[C@H]4c5ccccc5OC[C@@H]4[C@@H](c4ccccc4)[C@@]3(C)C2=O)c1	none
N#Cc1c(N2CCCC2)nc(N)c2c(N)nc(N3CCCC3)cc12	CSN inh 55.3, Granule exo inh 60.4
